# What was measured:
# Format in all cases: functional
# Design in all cases: scale not given: the % may be the effect or the level left
# HOP-92 = test: Growth inhibition of human HOP92 cells assessed tumor cell growth at 10^-5 M
# Method in brief: (§1)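 NCI 60-human-tumor-cell-line panel screen. Each compound was tested at a single concentration of 10^-5 M, and percent growth of tumor cells was recorded for each cell line. Growth inhibition was expressed from these percent-growth values.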
# MOLT-4 = test: Growth inhibition of human MOLT4 cells assessed tumor cell growth at 10^-5 M; method in brief: as §1
# EKVX = test: Growth inhibition of human EKVX cells assessed tumor cell growth at 10^-5 M; method in brief: as §1
# UACC-257 = test: Growth inhibition of human UACC257 cells assessed tumor cell growth at 10^-5 M
# Method in brief: (§2)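 Single-dose screen at 10^-5 M across the 60 human tumor cell line panel, run to NCI standards. The value is the percent growth of each cell line in the presence of compound. Compounds active at this dose moved on to five-concentration testing (10^-4 to 10^-8 M).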
# NCI/ADR-RES = test: Growth inhibition of human NCI/ADR-RES cells assessed tumor cell growth at 10^-5 M; method in brief: as §1
# OVCAR-5 = test: Growth inhibition of human OVCAR5 cells assessed tumor cell growth at 10^-5 M; method in brief: as §1
# NCI-H23 = test: Growth inhibition of human NCI-H23 cells assessed tumor cell growth at 10^-5 M; method in brief: as §1
# NCI-H226 = test: Growth inhibition of human NCI-H226 cells assessed tumor cell growth at 10^-5 M; method in brief: as §1
# BT-549 = test: Growth inhibition of human BT549 cells assessed tumor cell growth at 10^-5 M; method in brief: as §1
# ACHN = test: Growth inhibition of human ACHN cells assessed tumor cell growth at 10^-5 M; method in brief: as §1
# OVCAR-8 = test: Growth inhibition of human OVCAR8 cells assessed tumor cell growth at 10^-5 M; method in brief: as §1
# DU-145 = test: Growth inhibition of human DU145 cells assessed tumor cell growth at 10^-5 M; method in brief: as §1
# 786-0 = test: Growth inhibition of human 786-0 cells assessed tumor cell growth at 10^-5 M; method in brief: as §1
# UO-31 = test: Growth inhibition of human UO31 cells assessed tumor cell growth at 10^-5 M; method in brief: as §2
# SF-539 = test: Growth inhibition of human SF539 cells assessed tumor cell growth at 10^-5 M; method in brief: as §1
# SK-MEL-28 = test: Growth inhibition of human SK-MEL-28 cells assessed tumor cell growth at 10^-5 M; method in brief: as §1
# HCT-15 = test: Growth inhibition of human HCT15 cells assessed tumor cell growth at 10^-5 M; method in brief: as §1
# SK-MEL-2 = test: Growth inhibition of human SK-MEL-2 cells assessed tumor cell growth at 10^-5 M; method in brief: as §1
# M14 = test: Growth inhibition of human M14 cells assessed tumor cell growth at 10^-5 M; method in brief: as §1
# [1] = Growth inhibition of human […] cells assessed tumor cell growth at 10^-5 M; method in brief: as §1
# TK-10 = test: Growth inhibition of human TK10 cells assessed tumor cell growth at 10^-5 M; method in brief: as §2
# SF-268 = test: Growth inhibition of human SF268 cells assessed tumor cell growth at 10^-5 M; method in brief: as §1
# OVCAR-4 = test: Growth inhibition of human OVCAR4 cells assessed tumor cell growth at 10^-5 M; method in brief: as §1
# HT-29 = test: Growth inhibition of human HT-29 cells assessed tumor cell growth at 10^-5 M; method in brief: as §1
# OVCAR-3 = test: Growth inhibition of human OVCAR3 cells assessed tumor cell growth at 10^-5 M; method in brief: as §1
# KM12 = test: Growth inhibition of human KM12 cells assessed tumor cell growth at 10^-5 M; method in brief: as §1
# SNB-19 = test: Growth inhibition of human SNB19 cells assessed tumor cell growth at 10^-5 M; method in brief: as §2
# CCRF-CEM = test: Growth inhibition of human CCRF-CEM cells assessed tumor cell growth at 10^-5 M; method in brief: as §1
# SF-295 = test: Growth inhibition of human SF295 cells assessed tumor cell growth at 10^-5 M; method in brief: as §1
# MDA-MB-231 = test: Growth inhibition of human MDA-MB-231 cells assessed tumor cell growth at 10^-5 M; method in brief: as §1
# UACC-62 = test: Growth inhibition of human UACC62 cells assessed tumor cell growth at 10^-5 M; method in brief: as §2
# MDA-MB-468 = test: Growth inhibition of human MDA-MB-468 cells assessed tumor cell growth at 10^-5 M; method in brief: as §1
# SK-OV-3 = test: Growth inhibition of human SKOV3 cells assessed tumor cell growth at 10^-5 M; method in brief: as §1
# K562 = test: Growth inhibition of human K562 cells assessed tumor cell growth at 10^-5 M; method in brief: as §1
# LOX IMVI = test: Growth inhibition of human LOXIMVI cells assessed tumor cell growth at 10^-5 M; method in brief: as §1
# PC-3 = test: Growth inhibition of human PC3 cells assessed tumor cell growth at 10^-5 M; method in brief: as §1
# MDA-MB-435 = test: Growth inhibition of human MDA-MB-435 cells assessed tumor cell growth at 10^-5 M; method in brief: as §1
# SK-MEL-5 = test: Growth inhibition of human SK-MEL-5 cells assessed tumor cell growth at 10^-5 M; method in brief: as §1
# NCI-H460 = test: Growth inhibition of human NCI-H460 cells assessed tumor cell growth at 10^-5 M; method in brief: as §1
# HCT-116 = test: Growth inhibition of human HCT116 cells assessed tumor cell growth at 10^-5 M; method in brief: as §1
# Malme-3M = test: Growth inhibition of human MALME-3M cells assessed tumor cell growth at 10^-5 M; method in brief: as §1
# NCI-H322M = test: Growth inhibition of human NCI-H322M cells assessed tumor cell growth at 10^-5 M; method in brief: as §1
# COLO 205 = test: Growth inhibition of human COLO205 cells assessed tumor cell growth at 10^-5 M; method in brief: as §1
# NCI-H522 = test: Growth inhibition of human NCI-H522 cells assessed tumor cell growth at 10^-5 M; method in brief: as §1
# A498 = test: Growth inhibition of human A498 cells assessed tumor cell growth at 10^-5 M; method in brief: as §1
# IGROV-1 = test: Growth inhibition of human IGROV1 cells assessed tumor cell growth at 10^-5 M; method in brief: as §1
# [2] = Growth inhibition of human Hs 578T cells assessed tumor cell growth at 10^-5 M; method in brief: as §1
# SN12C = test: Growth inhibition of human SN12C cells assessed tumor cell growth at 10^-5 M; method in brief: as §1
# A549 = test: Growth inhibition of human A549 cells assessed tumor cell growth at 10^-5 M; method in brief: as §1
# HOP-62 = test: Growth inhibition of human HOP62 cells assessed tumor cell growth at 10^-5 M; method in brief: as §1
# CAKI-1 = test: Growth inhibition of human Caki1 cells assessed tumor cell growth at 10^-5 M; method in brief: as §1
# SW-620 = test: Growth inhibition of human SW620 cells assessed tumor cell growth at 10^-5 M; method in brief: as §2
# SNB-75 = test: Growth inhibition of human SNB75 cells assessed tumor cell growth at 10^-5 M; method in brief: as §2
# MCF7 = test: Growth inhibition of human MCF7 cells assessed tumor cell growth at 10^-5 M; method in brief: as §1
# HL-60(TB) = test: Growth inhibition of human HL-60(TB) cells assessed tumor cell growth at 10^-5 M
# Method in brief: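 HL-60(TB), part of the 60-line panel, tested at a single concentration of 10^-5 M. The read-out is percent tumor cell growth relative to untreated growth.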
# RXF 393 = test: Growth inhibition of human RXF393 cells assessed tumor cell growth at 10^-5 M; method in brief: as §1
# U-251 = test: Growth inhibition of human U251 cells assessed tumor cell growth at 10^-5 M; method in brief: as §2
# HCC 2998 = test: Growth inhibition of human HCC2998 cells assessed tumor cell growth at 10^-5 M; method in brief: as §1
# T47D = test: Growth inhibition of human T47D cells assessed tumor cell growth at 10^-5 M; method in brief: as §2
smiles,measurement,setting,value
O=C1Nc2ccccc2/C1=C/c1cn(C(=O)c2ccc(Cl)cc2)c2ccccc12,Activity,HOP-92,99.3%
same,Activity,MOLT-4,109.3%
same,Activity,EKVX,58.9%
same,Activity,UACC-257,99.6%
same,Activity,NCI/ADR-RES,104.2%
same,Activity,OVCAR-5,110.2%
same,Activity,NCI-H23,90.8%
same,Activity,NCI-H226,92.3%
same,Activity,BT-549,96.4%
same,Activity,ACHN,102.9%
same,Activity,OVCAR-8,95%
same,Activity,DU-145,118.1%
same,Activity,786-0,111.4%
same,Activity,UO-31,74.6%
same,Activity,SF-539,99.3%
same,Activity,SK-MEL-28,92.9%
same,Activity,HCT-15,92%
same,Activity,SK-MEL-2,119.8%
same,Activity,M14,102.4%
same,Activity,[1],74.5%
same,Activity,TK-10,130%
same,Activity,SF-268,99.8%
same,Activity,OVCAR-4,78.2%
same,Activity,HT-29,110%
same,Activity,OVCAR-3,98.7%
same,Activity,KM12,40.8%
same,Activity,SNB-19,99%
same,Activity,CCRF-CEM,104.1%
same,Activity,SF-295,114.3%
same,Activity,MDA-MB-231,77.7%
same,Activity,UACC-62,89.3%
same,Activity,MDA-MB-468,97.6%
same,Activity,SK-OV-3,103.8%
same,Activity,K562,85.6%
same,Activity,LOX IMVI,100%
same,Activity,PC-3,95.6%
same,Activity,MDA-MB-435,109.9%
same,Activity,SK-MEL-5,97.6%
same,Activity,NCI-H460,107.2%
same,Activity,HCT-116,91.5%
same,Activity,Malme-3M,117.8%
same,Activity,NCI-H322M,126.5%
same,Activity,COLO 205,58.2%
same,Activity,NCI-H522,85.5%
same,Activity,A498,116.3%
same,Activity,IGROV-1,72.6%
same,Activity,[2],106%
same,Activity,SN12C,95.4%
same,Activity,A549,101.2%
same,Activity,HOP-62,110.7%
same,Activity,CAKI-1,59%
same,Activity,SW-620,102.4%
same,Activity,SNB-75,87.7%
same,Activity,MCF7,59%
same,Activity,HL-60(TB),150.1%
same,Activity,RXF 393,129.9%
same,Activity,U-251,99.4%
C=CCn1cc(/C=C2\C(=O)N(c3c(Cl)cccc3Cl)c3ccccc32)c2ccccc21,Activity,HOP-92,72.1%
same,Activity,MOLT-4,71.8%
same,Activity,EKVX,80.5%
same,Activity,UACC-257,116%
same,Activity,NCI/ADR-RES,84.6%
same,Activity,HCC 2998,92.3%
same,Activity,OVCAR-5,98.9%
same,Activity,NCI-H23,83.7%
same,Activity,NCI-H226,87%
same,Activity,BT-549,127.4%
same,Activity,ACHN,80.5%
same,Activity,OVCAR-8,90.7%
same,Activity,DU-145,101.7%
same,Activity,786-0,86.2%
same,Activity,UO-31,56.7%
same,Activity,SF-539,92.2%
same,Activity,SK-MEL-28,109.8%
same,Activity,HCT-15,48.8%
same,Activity,SK-MEL-2,102.6%
same,Activity,M14,84.7%
same,Activity,[1],86.7%
same,Activity,TK-10,100.4%
same,Activity,SF-268,77.4%
same,Activity,OVCAR-4,79.1%
same,Activity,HT-29,85.4%
same,Activity,OVCAR-3,88.2%
same,Activity,KM12,83.7%
same,Activity,SNB-19,97.4%
same,Activity,SF-295,95.1%
same,Activity,MDA-MB-231,83.4%
same,Activity,UACC-62,68.7%
same,Activity,MDA-MB-468,93.3%
same,Activity,SK-OV-3,98.2%
same,Activity,K562,53.6%
same,Activity,LOX IMVI,69.8%
same,Activity,PC-3,58.2%
same,Activity,MDA-MB-435,100.8%
same,Activity,SK-MEL-5,72.6%
same,Activity,NCI-H460,64.8%
same,Activity,HCT-116,44.8%
same,Activity,Malme-3M,96.3%
same,Activity,NCI-H322M,96.2%
same,Activity,COLO 205,111.6%
same,Activity,NCI-H522,88.3%
same,Activity,A498,107.5%
same,Activity,IGROV-1,66.4%
same,Activity,[2],86.4%
same,Activity,SN12C,94.9%
same,Activity,A549,95.2%
same,Activity,HOP-62,78.4%
same,Activity,CAKI-1,60.9%
same,Activity,SW-620,86.9%
same,Activity,SNB-75,71.5%
same,Activity,MCF7,89.3%
same,Activity,HL-60(TB),93.4%
same,Activity,RXF 393,93.3%
same,Activity,T47D,63.9%
same,Activity,U-251,63.1%

# Reference: ChEMBL document CHEMBL1811814, “Synthesis and evaluation of indole, pyrazole, chromone and pyrimidine based conjugates for tumor growth inhibitory activities--development of highly efficacious cytotoxic agents” (Eur J Med Chem, 2010)
